We go through 25 molecules from PubChem BioAssay.

A number with no mark means an inactive call. Inconclusive results are not listed. Active and inactive are the calls of the source.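 Rule for the calls, unless noted: active = cell viability at or below a set limit in both duplicate runs, the limit being the all-compound median minus 4 SD (cut at about 23% in these data, passing the limit was not always enough); inconclusive = no clear call, values can overlap the other calls; inactive = the rest.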

Test [1] in a line: S. cerevisiae growth inhibition in permissive medium (OD615), pilot counter-assay for S. cerevisiae lifespan shortening project, permissive growth control (AID 705;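 active = growth inhibition above 25% in both replicates, a cutoff set 3 SD above the mean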). The following applies: OD615, 24 h, at 10 µM, hits give high values. The method, boiled down:
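Test system: Saccharomyces cerevisiae strain carrying genetically modified DeaD replicative-lifespan system; buffer or medium: SC raffinose/galactose permissive medium; dosing: one dose 10 µM, DMSO 0.25% final; times: 24 h exposure, 30 °C; measured by: OD at 615 nm; read-out basis: growth inhibition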

Test [2] can be described thus: S. cerevisiae growth inhibition in restrictive medium, OD615, pilot screen, restrictive growth control, yeast lifespan reduction project (AID 706;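 active = growth inhibition above a set limit, 3 SD over mean compound inhibition, in both replicates, cut at about 43% in these data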;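 note: modified DeaD lifespan yeast strain shifted to restrictive glucose medium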). The following applies: OD615, 48 h, at 10 µM, hits give high values. The method, boiled down: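 material = engineered S. cerevisiae DeaD strain | buffer or medium = glucose-based CSMM-D restrictive medium | dosing = one concentration, 10 µM final, 0.25% DMSO | schedule = 4 h pre-growth plus 48 h compound exposure, 30 °C | detection = OD615 absorbance reading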

Test [3] can be described thus: doxorubicin toxicity protection in MRP-1 cells – H69AR cells, CellTiter-Glo, duplicate, MRP-1 activator project, pilot screen (AID 807;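 active = viability increase at or above a cutoff of the median across tested compounds plus 3 SD, cut at about 8.5% in these data, passing the limit was not always enough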;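 note: compound pretreatment 18-22 h then 72 h combined with doxorubicin; 0% = doxorubicin alone and 100% = vehicle without doxorubicin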). To be noted: H69AR viability with doxorubicin, CellTiter-Glo luminescence; at 10 µM; hits give high values.
The nature of test [4]: viability of HCT116 without oncogenic beta-catenin – human colon tumor cells, pilot screen (AID 823).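 Note: 0% = wells killed by 20 µM Hyamine and 100% = untreated DMSO cell wells.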 To be noted: HCT116 beta-catenin knockout viability, CellTiter-Glo, 60 h; at 10 µM; hits give low values. On the technique in general: In ATP-based viability assays light output follows the ATP content of the culture.
Test [5] can be described thus: viability of PTEN-null HCT116 cells – cell-based, HCT116 clonal line, CellTiter-Glo, pilot screen (AID 824;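 active = viability at or below 27.92% in each of two runs, the all-compound median minus 4 SD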;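 note: 0% = 20 µM Hyamine control and 100% = vehicle cell control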). To be noted: HCT116 PTEN-deleted viability, 60 h, at 10 µM, hits give low values.
Test [6] is described as follows: RAM pathway blockade in budding yeast – dse1pr::URA3 reporter, 5-FOA selection, pilot screen (AID 869;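 active = inhibition over a set limit, the all-compound mean plus 3 SD, in both replicate runs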;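 note: 0% = DMSO wells with no growth and 100% = 10 µM 1-NA-PP1 with full growth; RAM network block rescues cells from 5-FOA so hits raise OD615 growth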). The following applies: S. cerevisiae dse1pr::URA3 5-FOA growth, OD615, 2 d; at 10 µM; hits give high values; strain carries analog-sensitive mutant Cbk1 kinase.
A short description of test [7]: RAM signaling pathway blockade in yeast – S. cerevisiae, Pdr1DBD-CYC8 efflux-inhibited sensitized strain, primary screen (AID 1298;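 active = RAM network inhibition above 8.4% in each of two replicates, 3 SD over the compound average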;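 note: 0% = DMSO untreated cells without growth and 100% = 10 µM 1-NA-PP1 full growth; higher means more yeast growth rescued from 5-FOA killing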). To be noted: S. cerevisiae cbk1-as DSE1-URA3 strain, 5-FOA growth OD615, 2 d; at 50 µM; hits give high values.

The viability is a read-out of living cells in per cent, often relative to untreated cells. As usually defined, the inhibition is the change of the read-out against control, counted positive when it falls. For `Cc1ccc(-n2nnc3c(=O)n(Cc4cccc(C)c4)cnc32)cc1`, the results for the growth inhibition in test [1] and in test [2] were -5.14% and -6.1%, respectively. Also, the viability increase in test [3] was 1.15%. Besides, the viability in test [4] is 99.9%; in test [5], 93.7%. Also, the inhibition in test [6] is 2.65%. In addition, the RAM network inhibition in test [7] was 1.34%.

As for `CC(C)NC(=O)C1CCCN(c2nnc(-n3cccc3)s2)C1` (stereo not given), the growth inhibition in test [1] was -0.35%; in test [2], 14.8%. Also, the viability increase in test [3] was -3.11%. Besides, the viability is 108% in test [4] and 97.6% in test [5]. Besides, the inhibition in test [6] is -0.455%. Moreover, the RAM network inhibition in test [7] was 0.02%.

`Cc1nnc(NC(=O)CSC2CCCCC2)s1`: the values for the growth inhibition in test [1] and in test [2] were 3.88% and 17.7%, respectively. Moreover, in test [3], the viability increase is -0.77%. The viability was 105% in test [4] and 97.9% in test [5]. Moreover, the inhibition in test [6] is 1.1%. In test [7], the RAM network inhibition is 2.15%.

With `O=C(c1ccccc1)N1CCN(c2ccc(NCc3ccc4c(c3)OCO4)cc2)CC1`, the growth inhibition was -15.1% in test [1] and -14.4% in test [2]. Moreover, the viability increase in test [3] is -3.84%. For the same molecule, the viability in test [4] is 64.7%; in test [5] it was 75.8%. Further, the inhibition in test [6] is 1.77%. For the same molecule, in test [7], the RAM network inhibition was 6.1%.

Consider `CCCNC(=O)Cc1cc(=O)[nH]c(=O)[nH]1`, for which the growth inhibition is -14.4% in test [1] and -17.8% in test [2]. Besides, the viability increase in test [3] is 0.56%. For the same molecule, the viability in test [4] is 105%; in test [5], 101%. Moreover, in test [6], the inhibition is 1.33%. The RAM network inhibition in test [7] was 1.73%.

Consider `CC1(C)CC(=O)N(CC(=O)O)c2ccccc2S1(=O)=O`, for which the figures for the growth inhibition in test [1] and in test [2] were -4.39% and 4.7%, respectively. Further, the viability increase in test [3] was -0.77%. In addition, the viability was 99.8% in test [4] and 96.3% in test [5]. Moreover, the inhibition in test [6] is 1.42%. The RAM network inhibition in test [7] was 4.48%.

In the case of `COc1ccc(OCC(=O)Nc2cccc(C(C)=O)c2)cc1`, the growth inhibition was 0.595% in test [1] and 15.9% in test [2]. The viability increase in test [3] is -0.88%. Further, the viability in test [4] is 93.9%; in test [5], 94.6%. Also, the inhibition in test [6] is 0.74%. Moreover, in test [7], the RAM network inhibition is 2.7%.

Consider `CC12C(=O)N(c3cccc4cccnc34)C(=O)C1C1C=CC2C1` (stereo not given), for which the growth inhibition in test [1] was -7.71%; in test [2], 2.71%. Further, the viability increase in test [3] was -1.54%. The viability in test [4] is 103%; in test [5] it was 102%. Moreover, the inhibition in test [6] is 0.395%. Also, the RAM network inhibition in test [7] is 1.05%.

Take `Cc1nc2ccc(S(=O)(=O)NC(C(=O)NCc3ccco3)C(C)C)cc2s1` (stereo not given): the growth inhibition in test [1] is -6.93%; in test [2] it was -0.665%. For the same molecule, in test [3], the viability increase is -2.43%. The viability in test [4] and in test [5] was 101% throughout. In test [6], the inhibition was 0.895%. In test [7], the RAM network inhibition is -0.06%.

Take `COC(=O)c1ccc2[nH]c(C)cc(=O)c2c1`: the growth inhibition in test [1] was -15.1%; in test [2] it was -24.1%. For the same molecule, the viability increase in test [3] is -0.51%. Moreover, the viability in test [4] is 99.8%; in test [5], 90.9%. Also, in test [6], the inhibition is 1.61%. Moreover, the RAM network inhibition in test [7] was 4.64%.

With `O=C(COc1ccccc1Br)NCc1ccco1`, the growth inhibition is 2.92% in test [1] and 8.48% in test [2]. The viability increase in test [3] is -3.54%. The viability in test [4] is 97%; in test [5] it was 102%. Moreover, in test [6], the inhibition was 1.51%. The RAM network inhibition in test [7] was 3.3%.

Take `CC(C)CCNC(=O)Cn1cc2c(n1)CCCCC2`: the growth inhibition in test [1] is 3.78%; in test [2], 2.78%. Further, the viability increase in test [3] is -1.8%. Also, the results for the viability in test [4] and in test [5] were 106% and 100%, respectively. Moreover, the inhibition in test [6] is 1.82%. In addition, the RAM network inhibition in test [7] was 1.38%.

`CCOC(=O)Cc1csc(NC(=O)COc2ccc(N(C)S(=O)(=O)c3cccs3)cc2)n1`: the growth inhibition is -7.54% in test [1] and -11.7% in test [2]. Moreover, the viability increase in test [3] is -1.76%. For the same molecule, the viability was 71% in test [4] and 80.3% in test [5]. The inhibition in test [6] is 0.12%. Also, the RAM network inhibition in test [7] is 1.7%.

Take `COc1cccc(C(=O)Nc2cc(=O)n(C)c(=O)n2C)c1`: the growth inhibition was -11% in test [1] and -8.35% in test [2]. Further, the viability increase in test [3] was -2.05%. The values for the viability in test [4] and in test [5] were 103% and 97.4%, respectively. Further, the inhibition in test [6] was 2.98%. Further, the RAM network inhibition in test [7] was 2.08%.

As to `COc1cc(C2C3=C(CC(C)(C)CC3=O)N(C)C(=O)N2C)cc(OC)c1OC` (stereo not given), the results for the growth inhibition in test [1] and in test [2] were -7.27% and -16.8%, respectively. Further, the viability increase in test [3] was -0.06%. Moreover, the figures for the viability in test [4] and in test [5] were 104% and 103%, respectively. In addition, the inhibition in test [6] is 0.385%. Moreover, the RAM network inhibition in test [7] is -0.15%.

Regarding `OCCNCCCCCOc1ccc(F)cc1`, the growth inhibition in test [1] is -1.2%; in test [2] it was -16.2%. In addition, the viability increase in test [3] is -1.34%. Further, the viability in test [4] was 96.2%; in test [5], 94.5%. In test [6], the inhibition was 2.19%. The RAM network inhibition in test [7] is 0.69%.

As for `COc1ccccc1-c1nnc(NC(=O)c2ccccc2F)o1`, the growth inhibition was -16.6% in test [1] and -17.1% in test [2]. Moreover, the viability increase in test [3] was -5.55%. Further, the viability was 88.3% in test [4] and 89.7% in test [5]. In addition, in test [6], the inhibition was 1.22%. In addition, in test [7], the RAM network inhibition was 0.16%.

As to `Cc1occc1C(=O)NC(C)CCc1ccccc1` (stereo not given), the growth inhibition in test [1] is -7.82%; in test [2], 2.38%. Further, in test [3], the viability increase is -0.95%. Moreover, the viability is 91.8% in test [4] and 94.1% in test [5]. Besides, the inhibition in test [6] was 3.1%. Also, the RAM network inhibition in test [7] was 0.62%.

Turning to `OC(COc1cccc2ccccc12)CN1CCN(c2ccccn2)CC1` (stereo not given), the growth inhibition in test [1] is -5.36%; in test [2], 1.3%. Moreover, in test [3], the viability increase was -2.34%. Besides, the results for the viability in test [4] and in test [5] were 84.9% and 81.7%, respectively. Further, in test [6], the inhibition is 0.445%. The RAM network inhibition in test [7] is 2.59%.

Take `COc1ccc(CCN2CC34C=CC(O3)C(C(=O)NCc3ccccc3)C4C2=O)cc1OC` (stereo not given): the growth inhibition in test [1] is -2.83%; in test [2] it was -11.6%. Also, the viability increase in test [3] was -1.24%. Moreover, the figures for the viability in test [4] and in test [5] were 95.2% and 93.9%, respectively. Also, in test [6], the inhibition is 0.89%. Further, the RAM network inhibition in test [7] is 9.27%.

For the molecule `CSc1nnc(Cn2c(=O)sc3ccccc32)n1C`, the growth inhibition in test [1] is -4.88%; in test [2], -13%. Further, the viability increase in test [3] was -1.82%. In addition, the viability in test [4] was 109%; in test [5] it was 99.4%. Moreover, the inhibition in test [6] is 1.94%. For the same molecule, in test [7], the RAM network inhibition is 6.98%.

Take `CCOC(=O)c1c(N)sc2c(O)c(Br)ccc12`: the results for the growth inhibition in test [1] and in test [2] were -26.9% and -1.8%, respectively. The viability increase in test [3] is -0.49%. Moreover, the results for the viability in test [4] and in test [5] were 104% and 107%, respectively. The inhibition in test [6] was 1.01%. The RAM network inhibition in test [7] is 5.24%.

On to `Brc1ccc(CSc2nnc(-c3ccccn3)n2Cc2ccco2)cc1`, for which the growth inhibition is 2.3% in test [1] and 28.9% in test [2]. In test [3], the viability increase was -3.69%. Moreover, the viability in test [4] is 15.2% (active); in test [5], 15.7% (active). Also, in test [6], the inhibition was 2.53%. Further, in test [7], the RAM network inhibition is 7.63%.

For `CNC(=O)c1cc2cc(OC)ccc2n1CCN(C)C`, the growth inhibition in test [1] is -8.87%; in test [2], -16.4%. The viability increase in test [3] was -3.65%. Moreover, the viability was 92% in test [4] and 87.2% in test [5]. Also, the inhibition in test [6] was 2.31%. In test [7], the RAM network inhibition was 6.18%.

`Cc1cc(C)c(S(=O)(=O)Nc2nnc(C)s2)c(C)c1`: the growth inhibition in test [1] is -20.6%; in test [2] it was -11.7%. For the same molecule, the viability increase in test [3] was 3.99%. Besides, the viability in test [4] is 102%; in test [5], 99.3%. In addition, in test [6], the inhibition was 0.87%. Moreover, the RAM network inhibition in test [7] is 8.49%.
